The results in this text go back to ChEMBL document CHEMBL1140550, “New 'chemical probes' to examine the role of the hFPRL1 (or ALXR) receptor in inflammation” (Bioorg Med Chem Lett, 2007).

The target in assay [1] is T1, N-formyl peptide receptor 2 (Homo sapiens, UniProt P25090).
T1 sequence (P25090 whole entry): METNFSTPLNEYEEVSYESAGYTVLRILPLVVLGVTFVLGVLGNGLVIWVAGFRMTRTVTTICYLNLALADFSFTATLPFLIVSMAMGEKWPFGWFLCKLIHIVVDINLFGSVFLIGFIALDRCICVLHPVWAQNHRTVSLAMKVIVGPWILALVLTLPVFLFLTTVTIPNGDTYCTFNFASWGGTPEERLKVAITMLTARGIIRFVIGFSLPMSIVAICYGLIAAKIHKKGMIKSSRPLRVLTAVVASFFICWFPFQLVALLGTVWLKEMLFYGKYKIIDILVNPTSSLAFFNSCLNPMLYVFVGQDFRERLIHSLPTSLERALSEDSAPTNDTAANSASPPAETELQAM
In words: Agonist activity at human recombinant FPRL1 expressed in CHO cells assessed as calcium flux by aequorin based bioluminescence assay. In kind it is functional, cell-based. Put shortly:
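EC50 from Ca2+ flux in recombinant CHO cells co-expressing human FPRL1, Gα15 protein and aequorin. Values without standard deviation are the mean of two data points.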
(In general: Calcium flux is commonly read through the fluorescence of an indicator in the cells.)

A short description of assay [2]: Inhibition of fMLP-induced human PMN migration after 45 mins. In kind it is functional. The following applies: 0.75 h. Put shortly:
(§1)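 Human polymorphonuclear neutrophils from at least three donors, exposed to compound (final DMSO 0.1%). Migration toward a gradient of IL-8 or fMLP chemo-attractant (10 nM each) followed by fluorescence. Mean IC50 reported.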

The test system of another assay is Blood. In words: Stimulation of IL6 secretion in human whole blood after 18 hrs. It is filed as functional, tissue-based. An outline of the steps: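 Heparinized human whole blood, 50% final, preincubated with compound for 1 h at 37 °C, 5% CO2, then stimulated with IL-1β (300 pM final) for 18 h. Final DMSO 0.1%. IL-6 in supernatant/plasma measured by electrochemiluminescence immunoassay.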

Assay [3] in a line: Inhibition of IL8-induced human PMN migration after 45 mins. In kind it is functional. The following applies: 0.75 h. Put shortly:
as §1

Another assay deals with T2, fMet-Leu-Phe receptor (Homo sapiens, UniProt P21462).
T2 sequence (P21462 whole entry): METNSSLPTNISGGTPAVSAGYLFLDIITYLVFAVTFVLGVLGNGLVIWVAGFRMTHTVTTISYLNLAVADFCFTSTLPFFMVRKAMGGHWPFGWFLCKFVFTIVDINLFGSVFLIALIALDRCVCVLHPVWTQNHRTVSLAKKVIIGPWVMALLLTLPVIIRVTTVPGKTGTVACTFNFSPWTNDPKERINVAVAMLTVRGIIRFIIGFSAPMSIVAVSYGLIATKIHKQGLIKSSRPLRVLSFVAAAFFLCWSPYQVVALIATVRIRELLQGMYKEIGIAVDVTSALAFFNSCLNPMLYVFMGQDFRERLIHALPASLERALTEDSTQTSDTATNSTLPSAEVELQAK
The assay is described as follows: Agonist activity at human recombinant FPR expressed in CHO cells assessed as calcium flux by aequorin based bioluminescence assay. It is filed as functional, cell-based. An outline of the steps: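 CHO cells stably transfected with human FPR, aequorin and Gα15 protein; EC50 derived from Ca2+ flux read by aequorin luminescence.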

Active and inactive are the calls of the source. The calls are words filed in the database; no cut-off is given here.

For the compound `CC(C)c1c(NC(=O)Nc2ccccc2Cl)c(=O)n(-c2ccccc2)n1C`, the EC50 (as a rule, the concentration needed to bring the measured effect to its halfway point) in assay [1] was greater than 10000 nM.

As to `CC(C)c1c(NC(=O)Nc2ccc(Cl)cc2)c(=O)n(-c2ccccc2)n1C`, the figures for the IC50 in assay [2] and in assay [3] were 640 nM and 240 nM, respectively. Moreover, the outcome in the assay with Blood was Active.

In the case of `CCc1nc2ccccc2n1[C@@H]1CCN(C(=O)c2nc3ccc(OC)cc3[nH]2)C1`, the EC50 in assay [1] is 1870 nM; at fMet-Leu-Phe receptor, greater than 10000 nM.
